Measured values published in ChEMBL document CHEMBL2331168, “Anticonvulsant evaluation of aminoalkanol derivatives of 2- and 4-methylxanthone” (Bioorg Med Chem, 2013).
Active and inactive are the calls of the source.

Columns and labels:
[1] = system: Mus musculus; experiment: Neurotoxicity in albino mouse assessed as minimal motor impairment at 30 mg/kg, ip after 4 hrs by rotorod test; format: toxicity, organism-based; parameters: dose 30 mg/kg, route intraperitoneal; conditions: in vivo
Outline: (§1)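 Male albino mice (Carworth Farms No. 1) were dosed ip with suspensions in 0.5% methylcellulose and put on a 1 in. knurled rod rotating at 6 rpm at set times after dosing. Neurotoxicity meant failure to stay on the rod for at least 1 min in each of three trials. Scored as impaired/tested.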

[2] = species on record: Mus musculus; experiment: Protective index, ratio TD50 for albino mouse to ED50 for albino mouse by maximal electroshock-induced seizure test after 1 hr; format: functional
Outline: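 Protective index was calculated as mouse ip TD50 (rotorod) divided by mouse ip MES ED50, both obtained by quantitative dose-response testing at the stated post-dose time.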

[3] = system: Mus musculus; experiment: Neurotoxicity in albino mouse assessed as minimal motor impairment at 30 mg/kg, ip after 0.5 hrs by rotorod test; format: toxicity, organism-based; parameters: dose 30 mg/kg, route intraperitoneal; conditions: in vivo; outline: as §1
[4] = Neurotoxicity in ip dosed albino mouse assessed as minimal motor impairment after 2 hrs by rotorod test; format: toxicity, organism-based; conditions: in vivo
Outline: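 TD50, with 95% confidence intervals, was the ip dose causing neurotoxicity in 50% of male albino mice. Deficit was judged on the rotorod: a 1 in. knurled rod at 6 rpm, where failure to hold on for 1 min in each of three trials counted as deficit. Read at the stated time after dosing.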

[5] = system: Rattus norvegicus; experiment: Anticonvulsant activity in Sprague-Dawley rat assessed as protection against maximal electroshock-induced seizures at 30 mg/kg, po after 4 hrs; format: functional, organism-based; parameters: dose 30 mg/kg
Outline: (§2)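 Male Sprague-Dawley rats dosed orally at 30 mg/kg and tested at 0.25, 0.5, 1, 2 and 4 h. Seizures were induced by 60 Hz alternating current at 150 mA for 0.2 s through corneal electrodes, after a drop of 0.9% NaCl in each eye. Protection meant abolition of hindlimb tonic extension. Reported as protected/tested, usually 4 rats per time point.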

[6] = system: Mus musculus; experiment: Anticonvulsant activity in albino mouse assessed as protection against subcutaneous pentetrazole-induced seizures at 300 mg/kg, ip after 4 hrs; format: functional, organism-based; parameters: dose 300 mg/kg
Outline: (§3)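 Male albino mice (Carworth Farms No. 1) received compound ip in 0.5% methylcellulose, then pentetrazole 85 mg/kg sc in 0.9% NaCl at 0.5 or 4 h. Mice were watched for at least 30 min. Protection meant no threshold seizure, defined as a single clonic spasm lasting at least 5 s. Scored as protected/tested.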

[7] = system: Mus musculus; experiment: Protective index, ratio TD50 for albino mouse to ED50 for albino mouse by subcutaneous pentetrazole-induced seizure test after 2 hrs; format: functional
[8] = system: Mus musculus; experiment: Anticonvulsant activity in albino mouse assessed as protection against subcutaneous pentetrazole-induced seizures at 300 mg/kg, ip after 0.5 hrs; format: functional, organism-based; parameters: dose 300 mg/kg; outline: as §3
[9] = system: Mus musculus; experiment: Anticonvulsant activity in albino mouse assessed as protection against maximal electroshock-induced seizures at 30 mg/kg, ip after 4 hrs; format: functional, organism-based; parameters: dose 30 mg/kg
Outline: (§4)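 Male albino mice (Carworth Farms No. 1) were given the compound ip as a suspension in 0.5% methylcellulose at 3–300 mg/kg. MES testing was at 0.5 and 4 h, sometimes also at 0.25 and 1 h. Current was 60 Hz, 50 mA, 0.2 s via corneal electrodes, with saline eye drops. Protection meant no hindlimb tonic extension, scored as protected/tested.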

[10] = system: Mus musculus; experiment: Neurotoxicity in albino mouse assessed as minimal motor impairment at 100 mg/kg, ip after 0.5 hrs by rotorod test; format: toxicity, organism-based; parameters: dose 100 mg/kg, route intraperitoneal; conditions: in vivo; outline: as §1
[11] = system: Mus musculus; experiment: Anticonvulsant activity in albino mouse assessed as protection against subcutaneous pentetrazole-induced seizures at 30 mg/kg, ip after 4 hrs; format: functional, organism-based; parameters: dose 30 mg/kg; outline: as §3
[12] = system: Mus musculus; experiment: Anticonvulsant activity in ip dosed albino mouse assessed as protection against maximal electroshock-induced seizures after 1 hr; format: functional
Outline: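 ED50, with 95% confidence intervals, was the ip dose protecting 50% of mice in the MES test. It was measured at the stated post-dose time in male albino mice given suspensions in 0.5% methylcellulose. MES used 60 Hz, 50 mA, 0.2 s corneal stimulation, and the endpoint was abolition of hindlimb tonic extension.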

[13] = system: Mus musculus; experiment: Anticonvulsant activity in albino mouse assessed as protection against maximal electroshock-induced seizures at 30 mg/kg, ip after 0.5 hrs; format: functional, organism-based; parameters: dose 30 mg/kg; outline: as §4
[14] = system: Rattus norvegicus; experiment: Neurotoxicity in Sprague-Dawley rat assessed as minimal motor impairment at 30 mg/kg, po after 4 hrs by rotorod test; conditions: in vivo
[15] = system: Mus musculus; experiment: Anticonvulsant activity in albino mouse assessed as protection against subcutaneous pentetrazole-induced seizures at 30 mg/kg, ip after 0.5 hrs; format: functional, organism-based; parameters: dose 30 mg/kg; outline: as §3
[16] = system: Rattus norvegicus; experiment: Neurotoxicity in Sprague-Dawley rat assessed as minimal motor impairment at 30 mg/kg, po after 0.5 hrs by rotorod test; conditions: in vivo
[17] = system: Mus musculus; experiment: Anticonvulsant activity in ip dosed albino mouse assessed as protection against subcutaneous pentetrazole-induced seizures after 2 hrs; format: functional
[18] = system: Mus musculus; experiment: Neurotoxicity in albino mouse assessed as minimal motor impairment at 100 mg/kg, ip after 4 hrs by rotorod test; format: toxicity, organism-based; parameters: dose 100 mg/kg, route intraperitoneal; conditions: in vivo; outline: as §1
[19] = system: Mus musculus; experiment: Anticonvulsant activity in albino mouse assessed as protection against maximal electroshock-induced seizures at 300 mg/kg, ip after 4 hrs; format: functional, organism-based; parameters: dose 300 mg/kg; outline: as §4
[20] = system: Mus musculus; experiment: Anticonvulsant activity in albino mouse assessed as protection against maximal electroshock-induced seizures at 300 mg/kg, ip after 0.5 hrs; format: functional, organism-based; parameters: dose 300 mg/kg; outline: as §4
[21] = system: Mus musculus; experiment: Neurotoxicity in albino mouse assessed as minimal motor impairment at 300 mg/kg, ip after 0.5 hrs by rotorod test; format: toxicity, organism-based; parameters: dose 300 mg/kg, route intraperitoneal; conditions: in vivo; outline: as §1
[22] = system: Rattus norvegicus; experiment: Neurotoxicity in Sprague-Dawley rat assessed as minimal motor impairment at 30 mg/kg, po after 1 hr by rotorod test; conditions: in vivo
[23] = system: Rattus norvegicus; experiment: Neurotoxicity in Sprague-Dawley rat assessed as minimal motor impairment at 30 mg/kg, po after 2 hrs by rotorod test; conditions: in vivo
[24] = system: Mus musculus; experiment: Neurotoxicity in albino mouse assessed as minimal motor impairment at 300 mg/kg, ip after 4 hrs by rotorod test; format: toxicity, organism-based; parameters: dose 300 mg/kg, route intraperitoneal; conditions: in vivo; outline: as §1
[25] = system: Mus musculus; experiment: Anticonvulsant activity in albino mouse assessed as protection against subcutaneous pentetrazole-induced seizures at 100 mg/kg, ip after 4 hrs; format: functional, organism-based; parameters: dose 100 mg/kg; outline: as §3
[26] = system: Mus musculus; experiment: Anticonvulsant activity in albino mouse assessed as protection against maximal electroshock-induced seizures at 100 mg/kg, ip after 4 hrs; format: functional, organism-based; parameters: dose 100 mg/kg; outline: as §4
[27] = system: Rattus norvegicus; experiment: Anticonvulsant activity in Sprague-Dawley rat assessed as protection against maximal electroshock-induced seizures at 30 mg/kg, po after 1 hr; format: functional, organism-based; parameters: dose 30 mg/kg; outline: as §2
[28] = system: Rattus norvegicus; experiment: Anticonvulsant activity in Sprague-Dawley rat assessed as protection against maximal electroshock-induced seizures at 30 mg/kg, po after 2 hrs; format: functional, organism-based; parameters: dose 30 mg/kg; outline: as §2
[29] = system: Mus musculus; experiment: Anticonvulsant activity in albino mouse assessed as protection against subcutaneous pentetrazole-induced seizures at 100 mg/kg, ip after 0.5 hrs; format: functional, organism-based; parameters: dose 100 mg/kg; outline: as §3
[30] = system: Rattus norvegicus; experiment: Neurotoxicity in Sprague-Dawley rat assessed as minimal motor impairment at 30 mg/kg, po after 0.25 hrs by rotorod test; conditions: in vivo
[31] = system: Rattus norvegicus; experiment: Anticonvulsant activity in Sprague-Dawley rat assessed as protection against maximal electroshock-induced seizures at 30 mg/kg, po after 0.5 hrs; format: functional, organism-based; parameters: dose 30 mg/kg; outline: as §2
[32] = system: Rattus norvegicus; experiment: Anticonvulsant activity in Sprague-Dawley rat assessed as protection against maximal electroshock-induced seizures at 30 mg/kg, po after 0.25 hrs; format: functional, organism-based; parameters: dose 30 mg/kg; outline: as §2
[33] = system: Mus musculus; experiment: Neurotoxicity in albino mouse assessed as minimal motor impairment at 100 mg/kg, ip after 0.25 hrs by rotorod test; format: toxicity, organism-based; parameters: dose 100 mg/kg, route intraperitoneal; conditions: in vivo; outline: as §1
[34] = system: Mus musculus; experiment: Anticonvulsant activity in albino mouse assessed as protection against maximal electroshock-induced seizures at 100 mg/kg, ip after 0.5 hrs; format: functional, organism-based; parameters: dose 100 mg/kg; outline: as §4
[35] = system: Mus musculus; experiment: Anticonvulsant activity in albino mouse assessed as protection against maximal electroshock-induced seizures at 100 mg/kg, ip after 1 hr; format: functional, organism-based; parameters: dose 100 mg/kg; outline: as §4

Row | Structure (SMILES) | Activity [1] | Activity [3] | Activity [5] | Activity [6] | Activity [8] | Activity [9] | Activity [11] | Activity [13] | Activity [14] | Activity [15] | Activity [16] | Activity [18] | Activity [19] | Activity [20] | Activity [22] | Activity [23] | Activity [24] | Activity [25] | Activity [26] | Activity [29] | further results
1 | C[C@@H](CO)NCc1ccc2oc3ccc(Cl)cc3c(=O)c2c1 | Non-toxic | Non-toxic | inactive | inactive | inactive | inactive | inactive | inactive | Non-toxic | inactive | Non-toxic | Non-toxic | Active | inactive | Non-toxic | Non-toxic | Non-toxic | inactive | Active | inactive | Ratio TD50/ED50 [2]: 3.93; TD50 at 2 h [4]: 313 mg/kg; Ratio TD50/ED50 [7]: <0.84; Activity [10]: Non-toxic; ED50 [12]: 79.7 mg/kg; ED50 [17]: > 375 mg/kg; Activity [21]: Non-toxic; Activity [27]: inactive; Activity [28]: inactive; Activity [30]: Non-toxic
2 | CN(Cc1ccc2oc3ccc(Cl)cc3c(=O)c2c1)C(C)(C)CO | Non-toxic |  | inactive | inactive | inactive | inactive | inactive | inactive | Non-toxic | inactive | Non-toxic | Non-toxic | Active | Active | Non-toxic | Non-toxic | Non-toxic | inactive |  | inactive | Activity [31]: inactive; Activity [32]: inactive; Activity [27]: inactive; Activity [28]: inactive; Activity [30]: Non-toxic
3 | CC(C)(CO)NCc1ccc2oc3ccc(Cl)cc3c(=O)c2c1 |  | Non-toxic |  | inactive | inactive | inactive | inactive | inactive |  | inactive |  | Non-toxic | Active | Active |  |  | Non-toxic | inactive | inactive | inactive | Activity [33]: Non-toxic; Activity [34]: inactive; Activity [35]: inactive
